Data taken from ChEMBL document CHEMBL1154210, “Reversal of fluconazole resistance by sulfated sterols from the marine sponge Topsentia sp” (J Nat Prod, 2009).
The source made the active and inactive calls. No cut-off for these calls is given here.

Tests used:
Plasmodium falciparum [1] = assay: Antiprotozoal activity Plasmodium falciparum D6; assay type: functional, organism-based
Cryptococcus neoformans = assay: Antimicrobial activity against Cryptococcus neoformans; assay type: functional, organism-based
Candida albicans [2] = assay: Antimicrobial activity against fluconazole-resistant Candida albicans 1758 over expressing MDR1 at 194 uM ater 24 hrs in presence of fluconazole; assay type: functional
Procedure, shortened: (§1)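 Broth microdilution in YPD with C. albicans inoculum at 1 × 10^4 CFU/mL final; samples diluted in 0.9% saline. Fluconazole in DMSO at ~1/3rd its IC50, with DMSO-only duplicates. OD 630 nm read before and after 37 °C for 24 h. A checkerboard of sample × fluconazole gave FIC = sum of combination/alone IC50 ratios for each agent.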

Saccharomyces cerevisiae [3] = assay: Antimicrobial activity against azole-resistant Saccharomyces cerevisiae expressing null pump at 13 uM after 40 to 48 hrs in presence of fluconazole; assay type: functional
Procedure, shortened: (§2)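 S. cerevisiae strains (MDR1-overexpressing or null pump) inoculated in YPD at 1 × 10^4 CFU/mL final into saline-diluted samples. Fluconazole in DMSO at ~1/10th its IC50, with DMSO-only duplicates. Absorbance at 630 nm read before and after 40–48 h at 30 °C. Checkerboard IC50s combined into FIC (combination/alone ratios summed).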

Candida albicans [4] = assay: Antimicrobial activity against fluconazole-susceptible Candida albicans isolate 1 at 13 uM ater 24 hrs in presence of fluconazole; assay type: functional
Procedure, shortened: (§3)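 C. albicans isolates #1 and #17 in YPD at 1 × 10^4 CFU/mL final with saline-diluted samples plus fluconazole (DMSO) at ~1/3rd its IC50. 630 nm readings taken before and after 24 h at 37 °C. FIC was derived from checkerboard IC50s of each agent alone and in combination.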

[5] = test system: Mycobacterium intracellulare; assay: Antimicrobial activity against Mycobacterium intracellular; assay type: functional, organism-based
Saccharomyces cerevisiae [6] = assay: Antimicrobial activity against azole-resistant Saccharomyces cerevisiae expressing CDR1 efflux pump at 13 uM after 40 to 48 hrs in presence of fluconazole; assay type: functional
Procedure, shortened: (§4)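 Checkerboard combination in S. cerevisiae CDR1 efflux pump strain: compound diluted in 0.9% saline, crossed with FLU (in DMSO) over all concentration pairs; inoculum in YPD broth at 1 × 10^4 CFU/mL; incubated 30 °C for 40–48 h; growth read at 630 nm before and after incubation. FIC = (IC50 combined/IC50 alone) summed for compound and FLU.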

Saccharomyces cerevisiae [7] = assay: Antimicrobial activity against azole-resistant Saccharomyces cerevisiae expressing MDR1 at 13 uM after 40 to 48 hrs in presence of fluconazole; assay type: functional; procedure, shortened: as §2
Staphylococcus aureus = assay: Antimicrobial activity against methicillin resistant Staphylococcus aureus; assay type: functional, organism-based
Nakaseomyces glabratus = assay: Antimicrobial activity against Candida glabrata; assay type: functional, organism-based
Leishmania donovani = assay: Antiprotozoal activity Leishmania donovani by Alamar blue assay; assay type: functional, organism-based
Plasmodium falciparum [8] = assay: Antiprotozoal activity Plasmodium falciparum W2; assay type: functional, organism-based
Candida albicans [9] = assay: Antimicrobial activity against fluconazole-resistant Candida albicans isolate 17 at 13 uM ater 24 hrs in presence of fluconazole; assay type: functional; procedure, shortened: as §3
Vero [10] = assay: Cytotoxicity against african green monkey Vero cells at 9.25 uM after 48 hrs by neutral red assay; assay type: cell-based; conditions: chlorocebus sabaeus
Candida albicans [11] = assay: Antimicrobial activity against Fluconazole susceptible Candida albicans 1587 at 194 uM ater 24 hrs in presence of fluconazole; assay type: functional; procedure, shortened: as §1
Pichia kudriavzevii = assay: Antimicrobial activity against Candida Krusei; assay type: functional, organism-based
Vero [12] = assay: Cytotoxicity against african green monkey Vero cells at 11.2 uM after 48 hrs by neutral red assay; assay type: cell-based; conditions: chlorocebus sabaeus
Vero [13] = assay: Cytotoxicity against african green monkey Vero cells at 9 uM after 48 hrs by neutral red assay; assay type: cell-based; conditions: chlorocebus sabaeus
Candida albicans [14] = assay: Antimicrobial activity against fluconazole-susceptible Candida albicans 1587 at 189 uM ater 24 hrs in presence of fluconazole; assay type: functional; procedure, shortened: as §1
Candida albicans [15] = assay: Antimicrobial activity against fluconazole-resistant Candida albicans 1758 over expressing MDR1 at 189 uM ater 24 hrs in presence of fluconazole; assay type: functional; procedure, shortened: as §1
Candida albicans [16] = assay: Antimicrobial activity against fluconazole-resistant Candida albicans 1758 over expressing MDR1 at 5.7 uM ater 24 hrs in presence of fluconazole; assay type: functional; procedure, shortened: as §1
Saccharomyces cerevisiae [17] = assay: Antimicrobial activity against azole-resistant Saccharomyces cerevisiae expressing CDR1 efflux pump at 26 uM after 40 to 48 hrs in presence of fluconazole; assay type: functional; procedure, shortened: as §4
Candida albicans [18] = assay: Antimicrobial activity against fluconazole-susceptible Candida albicans isolate 1 at 26 uM ater 24 hrs in presence of fluconazole; assay type: functional; procedure, shortened: as §3
Candida albicans [19] = assay: Antimicrobial activity against Fluconazole susceptible Candida albicans 1587 at 5.7 uM ater 24 hrs in presence of fluconazole; assay type: functional; procedure, shortened: as §1
Candida albicans [20] = assay: Antimicrobial activity against fluconazole-resistant Candida albicans isolate 17 at 26 uM ater 24 hrs in presence of fluconazole; assay type: functional; procedure, shortened: as §3
Saccharomyces cerevisiae [21] = assay: Antimicrobial activity against azole-resistant Saccharomyces cerevisiae expressing MDR1 at 26 uM after 40 to 48 hrs in presence of fluconazole; assay type: functional; procedure, shortened: as §2
Saccharomyces cerevisiae [22] = assay: Antimicrobial activity against azole-resistant Saccharomyces cerevisiae expressing null pump at 26 uM after 40 to 48 hrs in presence of fluconazole; assay type: functional; procedure, shortened: as §2

| SMILES | Activity (Plasmodium falciparum [1]) | Activity (Cryptococcus neoformans) | fractional inhibitory concentration index (FICI) (Saccharomyces cerevisiae [3]) | fractional inhibitory concentration index (FICI) (Candida albicans [4]) | Activity [5] | fractional inhibitory concentration index (FICI) (Saccharomyces cerevisiae [6]) | fractional inhibitory concentration index (FICI) (Saccharomyces cerevisiae [7]) | Activity (Staphylococcus aureus) | Activity (Nakaseomyces glabratus) | Activity (Leishmania donovani) | Activity (Plasmodium falciparum [8]) | fractional inhibitory concentration index (FICI) (Candida albicans [9]) | Activity (Pichia kudriavzevii) | further results |
| --- | --- | --- | --- | --- | --- | --- | --- | --- | --- | --- | --- | --- | --- | --- |
| C=C(CC[C@](C)(O)[C@H]1[C@@H](O)C[C@H]2[C@@H]3CCc4cc(OS(=O)(=O)[O-])ccc4[C@H]3CC[C@@]21C)C(C)C.[Na+] | inactive | inactive | 0.75 | 1.7 | inactive | 1.34 | 0.15 | inactive | inactive | inactive | inactive | 1.8 | inactive | fractional inhibitory concentration index (FICI) (Candida albicans [2]): 0.2; Activity (Vero [10]): Non-toxic; fractional inhibitory concentration index (FICI) (Candida albicans [11]): 1.6 |
| C/C=C(\CC[C@](C)(O)[C@H]1[C@@H](O)C[C@H]2[C@@H]3CCc4cc(O)ccc4[C@H]3CC[C@@]21C)C(C)C [GEODISTEROL] | inactive | inactive | – | – | inactive | – | – | inactive | inactive | inactive | inactive | – | inactive | Activity (Vero [12]): Non-toxic |
| C/C=C(\CC[C@](C)(O)[C@H]1[C@@H](O)C[C@H]2[C@@H]3CCc4cc(OS(=O)(=O)[O-])ccc4[C@H]3CC[C@@]21C)C(C)C.[Na+] | inactive | inactive | 1.1 | 1.5 | inactive | 1.04 | 0.08 | inactive | inactive | inactive | inactive | 1.3 | inactive | Activity (Vero [13]): Non-toxic; fractional inhibitory concentration index (FICI) (Candida albicans [14]): 1.7; fractional inhibitory concentration index (FICI) (Candida albicans [15]): 0.2 |
| CC(C)[C@@H]1OC(=O)[C@@H](Cc2ccccc2)N(C)C(=O)[C@H](C(C)C)OC(=O)[C@@H](Cc2ccccc2)N(C)C(=O)[C@H](C(C)C)OC(=O)[C@@H](Cc2ccccc2)N(C)C1=O [BEAUVERICIN] | – | – | – | – | – | – | – | – | – | – | – | – | – | fractional inhibitory concentration index (FICI) (Candida albicans [16]): 2.8; fractional inhibitory concentration index (FICI) (Saccharomyces cerevisiae [17]): 0.04; fractional inhibitory concentration index (FICI) (Candida albicans [18]): 0.5; fractional inhibitory concentration index (FICI) (Candida albicans [19]): 0.5; fractional inhibitory concentration index (FICI) (Candida albicans [20]): 0.7; fractional inhibitory concentration index (FICI) (Saccharomyces cerevisiae [21]): 2.28; fractional inhibitory concentration index (FICI) (Saccharomyces cerevisiae [22]): 3.38 |
